{"source": "paper PMC7993229", "about": "(Oncoimmunology, 2021)", "key": {"[1]": {"conditions": "first-in-human clinical study; cited from earlier work"}, "[2]": {"tested_on": "primary tumor digests", "experiment": "Anti-CD3-stimulated primary tumor digest culture", "assay_type": "cell-based, human", "conditions": "without PGE2 spike", "procedure,_shortened": "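Cells were plated at 0.1 × 10^6/well, from four donors, and cultured 48 h. IFN-γ and TNF-α in supernatants were read on a Meso Scale Discovery platform; technical-replicate means were taken per donor.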"}, "[3]": {"tested_on": "human CD8+ T cells", "experiment": "MF-766 and pembrolizumab combination in human CD8+ T cells", "assay_type": "cell-based", "conditions": "for CD8+ T cell viability: Fig S2B", "procedure,_shortened": "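CD8+ T cells were purified from frozen healthy-donor PBMCs and seeded at 1 × 10^5 cells/well in RPMI-1640 with 10% heat-inactivated FBS and 2 mM L-glutamine. Test compound was titrated from 3 µM in 3-fold steps ± PGE2 (10 nM), with pembrolizumab or human IgG4 isotype at 20 µg/mL. Cells were activated with anti-CD3/CD28 beads plus 100 U/mL IL-2 for 24 h at 37°C; IFN-γ was read by Meso Scale Discovery.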"}, "[4]": {"tested_on": "bone marrow-derived dendritic cells (BMDCs)", "experiment": "Dendritic cell activation", "assay_type": "cell-based, C57/BL6 mice", "conditions": "mouse BMDCs", "procedure,_shortened": "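Bone marrow flushed from C57BL/6 femurs was cultured 6 days in RPMI with 20 ng/mL mouse GM-CSF and 20 ng/mL mouse IL-4 to give immature DCs. Cells were pretreated 1 h with test compound, then given 1 μg/mL LPS ± 0.037 μM PGE2 for 18 h. Supernatant TNF-α was read with a Meso Scale Discovery mouse panel.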"}, "[5]": {"tested_on": "human monocyte-derived DCs", "experiment": "Dendritic cell activation", "assay_type": "cell-based", "procedure,_shortened": "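Commercially sourced human dendritic cells were pretreated 1 h with test compound. They were then stimulated with 1 μg/mL LPS with or without 0.037 μM PGE2 for 18 h. TNF-α in the medium was quantified with a Meso Scale Discovery human pro-inflammatory panel.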"}, "[6]": {"experiment": "Pharmacokinetic parameters of MF-766 in mice", "conditions": "female, C57/B6, mouse, in vivo, po"}, "[7]": {"tested_on": "CT26 tumors", "experiment": "CT26 syngeneic tumor model efficacy study", "assay_type": "in vivo, BALB/c mouse", "procedure,_shortened": "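Female BALB/cAnN mice (6–8 weeks) received 0.5 × 10^6 CT26 cells s.c. in the lower right flank. Dosing began at a mean tumor volume of 100 mm3 (75–125). Test compound 30 mg/kg (10% Tween 80) or vehicle was given orally QDx21; anti-PD-1 or isotype was given 10 mg/kg i.p. Q4Dx4. Volume = 0.5 × L × W², followed 60 days. RTV and TGI (%) were calculated; n = 9–12; one-way ANOVA vs vehicle/isotype.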"}, "[8]": {"tested_on": "EMT6 tumors", "experiment": "EMT6 syngeneic tumor model efficacy study", "assay_type": "in vivo, BALB/c mouse", "conditions": "MF-766 30 mpk", "procedure,_shortened": "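EMT6 cells (0.5 × 10^6) were implanted s.c. in the right flank of female BALB/cAnN mice aged 6–8 weeks. Treatment started at a mean tumor volume of 100 mm3 (75–125). Test compound 30 mg/kg in 10% Tween 80 was dosed orally QDx28; anti-PD-1 10 mg/kg i.p. Q4Dx4. Tumor volume = 0.5 × L × W². Relative tumor volume and TGI (%) were derived vs control; n = 9–12; one-way ANOVA vs vehicle/isotype.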"}, "[9]": {"tested_on": "Human NK cells", "experiment": "Natural killer cell activation", "assay_type": "cell-based"}, "[10]": {"tested_on": "PGE2-induced MDSCs / autologous CD8+ T cells", "experiment": "Suppressive myeloid cell and T-cell co-culture assay", "assay_type": "cell-based, human", "conditions": "1:4 ratio, anti-CD3/CD28 beads, vs DMSO control; MF-766 10, 1, 0.1, 0.01 μM"}, "[11]": {"tested_on": "THP-1 cells", "experiment": "THP-1 LPS-stimulated TNF-α assay", "assay_type": "cell-based, human", "conditions": "1 h pretreatment, 1 μg/mL LPS + PGE2", "procedure,_shortened": "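THP-1 monocytes were preincubated 1 h with graded test compound concentrations. They were then stimulated with 1 μg/mL LPS, with or without 0.33 μM PGE2, for 18 h. Cells were centrifuged and TNF-α in the supernatant was quantified by Meso Scale Discovery.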"}, "[12]": {"tested_on": "healthy human whole blood", "experiment": "Ex vivo whole blood LPS-stimulated TNF-α assay", "assay_type": "cell-based", "conditions": "1 μg/mL LPS + PGE2", "procedure,_shortened": "(§1)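 Blood was collected in sodium heparin. Healthy-donor blood was used fresh on assay day; CRC patient blood was drawn 1 day before and shipped overnight. Samples were pretreated 1 h with test compound, then stimulated with 1 μg/mL LPS (final) ± 0.037 μM PGE2 for 18 h. After centrifugation, TNF-α in the supernatant was measured by Meso Scale Discovery.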"}, "[13]": {"tested_on": "CRC patient blood", "experiment": "Ex vivo whole blood LPS-stimulated TNF-α assay", "assay_type": "cell-based, human", "conditions": "1 μg/mL LPS + PGE2", "procedure,_shortened": "as §1"}, "[14]": {"tested_on": "human primary tumor histoculture", "experiment": "Human tumor histoculture", "assay_type": "cell-based", "conditions": "histoculture system", "procedure,_shortened": "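Tumor tissue was trimmed of fat, cut into ~400 µm slices and cultured at the air–liquid interface (37°C, 5% CO2) in DMEM with 10% FBS and penicillin/streptomycin. Slices were stimulated with 50 ng/mL anti-human CD3 plus test compound or DMSO for 48 h. IFN-γ, IL-2 and TNF-α were measured by Meso Scale Discovery and expressed as fold change vs DMSO (mean ± S.E.M, n = 8).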"}, "[15]": {"tested_on": "CT26 tumors", "experiment": "Flow cytometry of immune infiltrates in CT26 tumors", "assay_type": "in vivo, mouse", "procedure,_shortened": "(§2)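 Mice bearing 100 mm3 tumors were dosed as in the efficacy schedule, and tumors were harvested on day 8. Tumors were weighed, enzymatically dissociated and filtered (70 µm). Then 2–3 million cells were stained with fixable viability dye, Fc-blocked 10 min on ice and surface-stained 30 min on ice. Populations were gated within viable CD45+ singlets (NK CD3−CD335+CD49b+; gMDSC CD11b+Ly6G+; macrophages; DCs) and reported as % CD45+ and cells/mg tumor; n = 9–10.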"}, "[16]": {"tested_on": "EMT6 tumors", "experiment": "Flow cytometry of immune infiltrates in EMT6 tumors", "assay_type": "in vivo, mouse", "conditions": "EMT6, single-agent treatment", "procedure,_shortened": "as §2"}, "[17]": {"conditions": "rat AIA model; cited from earlier work"}}, "data": [{"compound": "C[C@H](NC(=O)c1c(C(F)F)nn(C)c1Oc1cccc(C(F)(F)F)c1)c1ccc(C(=O)O)cc1", "note": "[E-7046]", "values": [{"measurement": "tolerability", "setting": "[1]", "value": "well tolerated"}]}, {"compound": "pembrolizumab: humanized monoclonal immunoglobulin (Ig)G4 antibody against PD-1", "values": [{"measurement": "IFN-γ and TNF-α secretion", "setting": "[2]", "value": "enhanced"}]}, {"compound": "CCCCC[C@H](O)/C=C/[C@H]1[C@H](O)CC(=O)[C@@H]1C/C=C\\CCCC(=O)O", "note": "[PGE2, Prostaglandin E2, reference compound]", "values": [{"measurement": "CD8+ T cell viability", "setting": "[3]", "value": "Neither PGE2 nor MF-766 addition affected"}, {"measurement": "suppression of TNF-α production", "setting": "[4]; compared to LPS alone", "value": "~ 30%"}, {"measurement": "suppression of TNF-α production", "setting": "[5]; compared to LPS alone", "value": "~ 30%"}]}, {"compound": "O=C(O)c1ccc(C2(NC(=O)c3cccc4ccn(Cc5ccc(C(F)(F)F)cc5)c34)CC2)cc1", "note": "[MF-766, 4-[1-[([1-[4-(trifluoromethyl)benzyl]-1H-indol-7-yl]carbonyl)amino]cyclopropyl]be nzoic acid]", "values": [{"measurement": "AUC(0-t)", "setting": "[6]; 30 mg/kg", "value": "57.5 ± 10.8", "unit": "µM·h"}, {"measurement": "Cmax", "setting": "[6]; 30 mg/kg", "value": "15 ± 4.37", "unit": "µM"}, {"measurement": "Tmax", "setting": "[6]; 30 mg/kg", "value": 30, "unit": "min"}, {"measurement": "AUC(0-t)", "setting": "[6]; 100 mg/kg", "value": "255 ± 97.3", "unit": "µM·h"}, {"measurement": "Cmax", "setting": "[6]; 100 mg/kg", "value": "24.1 ± 6.01", "unit": "µM"}, {"measurement": "Tmax", "setting": "[6]; 100 mg/kg", "value": 30, "unit": "min"}, {"measurement": "tumor progression on monotherapy", "setting": "[7]; MF-766 30 mpk monotherapy", "value": "all tumors progressed"}, {"measurement": "tumor volume reduction", "setting": "[7]; compared to vehicle/isotype treated group, MF-766 30 mpk, muDX400 10 mpk", "value": 49, "unit": "%"}, {"measurement": "single-agent activity", "setting": "[8]", "value": "did not show single-agent activity"}, {"measurement": "reversal of PGE2-suppressed IFN-γ secretion", "setting": "[9]; 1 h pretreatment, 50 ng/mL IL-2 ± PGE2 overnight", "value": "reversed by pretreatment with MF-766 in a dose-dependent manner"}, {"measurement": "NK cell viability", "setting": "[9]; conditions of Figure 2b (Fig S2A)", "value": "not affected"}, {"measurement": "reversal of MDSC/PGE2 suppression of IFN-γ release from CD8+ T cells", "setting": "[10]", "value": "reversed by MF-766 in a dose-dependent manner"}, {"measurement": "CD8+ T cell viability", "setting": "[3]", "value": "Neither PGE2 nor MF-766 addition affected"}, {"measurement": "reversal of PGE2-mediated inhibition of IFN-γ production", "setting": "[3]; PGE2 10 nM, anti-CD3/CD28 beads, 24 hours, MF-766 alone", "value": "reversed PGE2-mediated inhibition of IFN-γ production"}, {"measurement": "reversal of PGE2-decreased LPS-stimulated TNF-α production", "setting": "[11]", "value": "fully reversed"}, {"measurement": "reversal of PGE2 suppression of LPS-stimulated TNF-α production", "setting": "[12]", "value": "partially reversed"}, {"measurement": "restoration of PGE2-suppressed TNF-α production", "setting": "[13]", "value": "partially restored"}, {"measurement": "restoration of PGE2-suppressed TNF-α production", "setting": "[4]; 1 μg/mL LPS + PGE2", "value": "fully restored"}, {"measurement": "restoration of PGE2-suppressed TNF-α production", "setting": "[5]; 1 μg/mL LPS + PGE2", "value": "fully restored"}, {"measurement": "anti-CD3–stimulated IFN-γ, IL-2, and TNF-α secretion", "setting": "[14]", "value": "increase"}, {"measurement": "MHCII high/low macrophage ratio", "setting": "[15]; CT26", "value": "increased"}, {"measurement": "NK cells, percentage in CD45+ fraction and absolute number per mg tumor", "setting": "[15]; CT26, D8", "value": "significantly enriched"}, {"measurement": "CD3+ T cells, frequency of CD45+ cells and absolute numbers in the tumor", "setting": "[15]; CT26, D8, primarily CD8+ T cells, not CD4+", "value": "significant enrichment"}, {"measurement": "absolute numbers of tumor-infiltrating CD45+ leukocytes per mg tumor", "setting": "[15]; CT26, D8 post-therapy", "value": "significantly increased"}, {"measurement": "CD8+ DCs", "setting": "[15]; CT26, single-agent treatment", "value": "remarkable increase"}, {"measurement": "CT26 tumor weight", "setting": "[15]; day 8, difference did not reach statistical significance", "value": "trend toward reduction in size"}, {"measurement": "CD8+ or NK cell infiltration into tumors", "setting": "[16]", "value": "did not significantly increase"}, {"measurement": "percentage of gMDSCs", "setting": "[16]; absolute numbers per mg not significant", "value": "significantly decreased"}, {"measurement": "potency compared to other COX-2 inhibitors, including celecoxib and MF-tricyclic", "setting": "[17]", "value": "greater than 200 fold"}]}]}
